Most compounds without a hit are left out; they make up all but 2% or so of the library.
CCR6 antag = antagonists of human CCR6 receptor; P51684; CHO-K1 CCR6 PathHunter beta-arrestin, luminescence, CCL20-stimulated; inhibition, % at 20 µM; 340,000 compounds, 0.49% hits;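 active = compounds whose inhibition of the agonist-driven luminescence signal at 20 µM reaches about 50%, limit read from the data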;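 note: cells stimulated with CCL20 at 14 nM final; plate controls were DMSO with CCL20 for no effect and DMSO without agonist for full effect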
EBI2 antag = EBI2 (human) antagonism | AID 651636 | P32249 | inhibition, % at 5 µM | EBI2 beta-arrestin recruitment, luminescence, 7a,25-OHC stimulated | 360,000 compounds, 0.81% hits; in the data active = inhibition above about 38%;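 note: enzyme fragment complementation signal reports receptor beta-arrestin coupling in cells; 0% = agonist plus DMSO wells and 100% = wells without agonist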
Target sequence (P32249 whole entry, looked up, the tested form may be a part): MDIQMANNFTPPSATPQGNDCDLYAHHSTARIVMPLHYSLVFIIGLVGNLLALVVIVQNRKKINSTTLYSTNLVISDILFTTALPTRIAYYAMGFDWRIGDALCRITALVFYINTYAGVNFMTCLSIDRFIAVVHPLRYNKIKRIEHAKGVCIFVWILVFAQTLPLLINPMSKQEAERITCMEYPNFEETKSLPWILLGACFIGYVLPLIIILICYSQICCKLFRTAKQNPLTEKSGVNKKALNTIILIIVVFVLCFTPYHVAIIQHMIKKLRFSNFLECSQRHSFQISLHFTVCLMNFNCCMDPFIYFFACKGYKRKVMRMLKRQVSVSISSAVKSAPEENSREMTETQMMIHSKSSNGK
FXN GAA850 act = increases GAA850 frataxin promoter reporter activity. 360,000 compounds, 0.56% hits. activation, % at 6 µM. HEK293 lucGAA850 FXN promoter luciferase reporter, 24 h; percent of 10 µM SAHA response. AID 540364;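 active = activation above the average of all compounds screened plus 3 SD, cutoff fixed separately per campaign, cut at about 7.5% in these data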;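 note: 0% = DMSO wells and 100% = 10 µM SAHA wells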
APJ agonist = activates the human apelin receptor APJ; CHO-K1 APJ PathHunter beta-arrestin, luminescence; 0% DMSO wells, 100% apelin; 330,000 compounds, 0.11% hits; activation, % at 20 µM;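 active = activation more than six SD over the plate average, tested at 20 µM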;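 note: 0% = DMSO alone and 100% = apelin-13 at 10 nM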
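Assay system – PathHunter CHO-K1 APJ (AGTRL-1) beta-arrestin reporter cells · Compound – one dose, 20 µM compound, 1% DMSO · Timing – compound 90 min 25 °C, reagent 1 h · Measured by – luminescence from split beta-galactosidase complementation, Galacton Star/Emerald II substrate · Measure – beta-arrestin recruitment to APJ as agonist activity, luminescent signal · Benchmarks – DMSO vs Apelin-13 10 nM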
CXCR6 inh = blocks human CXCR6 beta-arrestin recruitment; O00574; CHO-K1 PathHunter CXCR6 beta-arrestin, luminescence; inhibition, % at 20 µM; 360,000 compounds, 0.36% hits; in the data active = inhibition above about 34%, passing the limit was not always enough;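 note: antagonist mode with CXCL16 agonist at 10 nM final; 0% = 10 nM CXCL16 with DMSO and 100% = unstimulated wells without agonist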
Target sequence (O00574 whole entry, looked up): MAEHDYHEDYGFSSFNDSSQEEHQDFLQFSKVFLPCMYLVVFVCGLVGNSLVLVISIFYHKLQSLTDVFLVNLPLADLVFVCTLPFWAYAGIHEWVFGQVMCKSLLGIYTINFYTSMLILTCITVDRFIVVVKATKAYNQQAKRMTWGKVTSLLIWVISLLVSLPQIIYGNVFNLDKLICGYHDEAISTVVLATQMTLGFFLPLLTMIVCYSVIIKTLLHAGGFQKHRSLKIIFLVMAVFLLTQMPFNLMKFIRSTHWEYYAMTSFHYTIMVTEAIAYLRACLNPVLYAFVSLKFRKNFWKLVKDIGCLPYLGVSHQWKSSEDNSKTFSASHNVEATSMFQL
APJ antagonist = antagonists of human APJ apelin receptor. P35414. CHO-K1 APJ beta-arrestin complementation, luminescence. inhibition, % at 20 µM. 330,000 compounds, 0.32% hits. AID 2521;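 active = inhibition above about 40% at 20 µM, limit read from the data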;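 note: cells challenged with 10 nM apelin-13 agonist together with compound; plate controls were apelin-13 plus DMSO wells for no effect and DMSO wells lacking apelin-13 for full effect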
GAA30 counter = counter-screen for GAA850 frataxin promoter activators: GAA30 promoter activation; shares compounds with FXN GAA850 act; 1,900 compounds, 66% hits; activation, % at 6 µM; AID 588350; HEK293 lucGAA30 FXN promoter luciferase, 24 h; DMSO = 0%, 5 µM ipriflavone = 100%;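 active = mean activation above the mean of solvent-only control wells plus 3 SD, cut at about 22% in these data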;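 note: counterscreen of GAA850 promoter hits where activity marks nonselective or luminescence artifacts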
FXN GAA850 conf = confirmation of GAA850 frataxin (FXN) promoter activators. HEK293 lucGAA850 FXN promoter luciferase reporter, 24 h; 100% = activation by SAHA. shares compounds with FXN GAA850 act. 1,900 compounds, 86% hits. activation, % at 6 µM;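 active = mean activation above a set limit taken from the primary screen, cut at about 8% in these data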;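 note: 0% = DMSO wells and 100% = 10 µM SAHA wells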
Numbers without * were called inactive; . = no result shown.

SMILES | CCR6 antag | EBI2 antag | FXN GAA850 act | APJ agonist | CXCR6 inh | APJ antagonist | GAA30 counter | FXN GAA850 conf
COc1ccc2c(c1)oc(=O)c1cc(OC)ccc12 | 13 | 0 | 7.9* | 1 | -3 | -91 | 122* | 44*
CC(C)c1ccc(N(C(=O)c2ccco2)C(C(=O)NC2CCCC2)c2ccncc2)cc1 (centres undefined) | 3 | 9 | 10* | -3 | 10 | -13 | 106* | 38*
CCOC(=O)C(Cc1cc(N)c(Oc2ccc(OC)cc2)c(N)c1)NC(C)=O (centres undefined) | -2 | 4 | 0 | . | 1 | . | . | .
COc1cc2c(cc1OC)CN(C(=O)CSC1=NCCS1)CC2 | . | 1 | 2 | . | 0 | . | . | .
COc1ccc(CCNC(=O)CCC(=O)NC2CCCC(C)C2C)cc1OC (centres undefined) | 10 | 13 | 2 | 4 | -4 | -9 | . | .
CCOC(=O)/C(=N\Nc1ccc(OC)cc1)c1csc(Nc2ccccc2)n1 | 0 | 12 | 11* | -2 | -4 | 13 | 38* | 25*
Cc1ccc([C@@H]2C[C@H]3[C@@H](CN2S(=O)(=O)c2ccc(C)cc2)C(=O)C[C@@H](c2ccc(C)cc2)N3S(=O)(=O)c2ccc(Cl)cc2)cc1 | . | 8 | -2 | . | 4 | . | . | .
CCOC(=O)c1c(NC(=O)CN(C)C2CCN(C)CC2)sc(C(=O)Nc2ccccc2)c1C | 12 | 3 | 5 | -4 | -7 | 8 | . | .
CCN(CC)S(=O)(=O)c1ccc2c(c1)C(=NO)c1cc(S(=O)(=O)N(CC)CC)ccc1-2 | 39 | 50* | 10* | -7 | 22 | 18 | -11 | 19*
CN(CC(=O)Nc1cccc(F)c1)C(=O)CCCN1C(=O)c2cccc3cccc(c23)C1=O | 0 | -4 | 14* | -7 | 6 | 19 | 30* | 11*
COCc1cc(C)nc(NC2CC(C)(C)NC(C)(C)C2)c1C#N | 11 | 6 | 1 | -3 | 0 | 14 | . | .
CN(C)Cc1ccccc1-c1cccc2nccn12 | . | -6 | -1 | . | -7 | . | . | .
O=C(c1cc(Cl)nc2ccccc12)N(Cc1nnc(-c2ccccc2Cl)o1)C1CC1 | 11 | 3 | 2 | -5 | 2 | -20 | . | .
CN1C(=O)/C(=C\c2ccncc2)SC1=Nc1ccccc1 | 11 | 11 | 8.4* | -1 | 2 | -1 | -1 | 7
CN(c1ccc(OCC(=O)NCCc2ccccc2)cc1)S(=O)(=O)c1ccc(Cl)cc1 | 31 | 34 | 1 | -5 | 10 | -7 | . | .
C[C@H](CO)N1C[C@H](C)[C@H](CN(C)S(C)(=O)=O)OCc2ccccc2-c2c(n(C)c3ccccc23)C1=O | . | 4 | 0 | . | 4 | . | . | .
CCOc1ccc2nc(C)cc(Nc3cccc([N+](=O)[O-])c3)c2c1 | 16 | -4 | 7.7* | -3 | 0 | 19 | 26* | 20*
Oc1c(Br)cc(Br)cc1C=NCc1ccc(F)cc1 | 13 | -10 | 1 | 2 | 28 | -4 | . | .
Cc1ccc(C)c(NC(=S)c2ccccn2)c1 | 31 | 5 | 13* | -5 | 38 | 10 | 78* | 28*
Nc1ccccc1Nc1cc(-c2ccccc2)[nH]n1 | -3 | 3 | 9.3* | . | -7 | . | 92* | 54*
COc1ccc(-c2[nH]c(-c3ccccc3)nc2SCC(=O)Nc2nccs2)cc1 | 2 | 2 | 0 | 5 | -4 | 6 | . | .
CCS(=O)(=O)N1Cc2ccccc2CC1C(=O)NC(C)C12CC3CC(CC(C3)C1)C2 (centres undefined) | 30 | 19 | 12* | -1 | 6 | 10 | 27* | 14*
O[C@@H]1CN(Cc2cccs2)[C@@H](c2ccccc2)C[C@H]1n1cc(-c2ccc(F)cc2)nn1 | . | 17 | 1 | . | 10 | . | . | .
CCCCc1ccc(NC(=O)CC(C)(C)C)cc1 | 3 | -8 | 7.8* | 1 | 3 | -5 | 108* | 38*
CSc1ccc(CC(=O)N2CCC(n3nccc3NC(=O)C3CC3)CC2)cc1 | -7 | 3 | 7.7* | -4 | 12 | 26 | 96* | 32*
SMILES | CCR6 antag | EBI2 antag | FXN GAA850 act | APJ agonist | CXCR6 inh | APJ antagonist | GAA30 counter | FXN GAA850 conf
CC1(C)CC(=O)c2ccc(OCc3ccc([N+](=O)[O-])cc3)cc2O1 | 15 | 13 | 8.4* | 0 | -16 | 1 | 136* | 50*
O=C(O)C1C2OC(C(Br)C2Br)C1C(=O)O (centres undefined) | 7 | -13 | 1 | . | 4 | . | . | .
Cc1nc2ccc(NS(=O)(=O)c3cccc([N+](=O)[O-])c3)cc2s1 | 11 | -2 | -2 | 0 | -1 | 3 | . | .
Cc1ccc([C@H]2N[C@]3(CCCN(Cc4ccc(Br)cc4)C3=O)[C@H]3C(=O)N(C)C(=O)[C@@H]23)cc1 | . | 0 | -5 | . | -1 | . | . | .
Cc1ccc2nc(-c3cccc(SC4CCCCC4)c3)c(NC3CCCCC3)n2c1 | 34 | 31 | 1 | -1 | 17 | 4 | . | .
CSCCC(NC(=O)COc1ccccc1)C(=O)N(C)Cc1ccc(Cl)cc1Cl (centres undefined) | 12 | 23 | -1 | -2 | -4 | -24 | . | .
CCC1(O)CC2CN(CCc3c([nH]c4ccccc34)C(C(=O)OC)(c3cc4c(cc3OC)N(C=O)C3C(O)(C(=O)OC)C(OC(C)=O)C5(CC)C=CCN6CCC43C65)C2)C1 (centres undefined) | -5 | -2 | -3 | . | -11 | . | . | .
O=C(c1ccc(-n2cncn2)c2ccoc12)N1CCOCC1 | . | -3 | 1 | . | -5 | . | . | .
O=c1[nH]c(C2CCN(S(=O)(=O)Cc3ccccc3)CC2)nc2c1nnn2Cc1ccccc1 | 12 | -11 | 1 | 1 | 4 | 4 | . | .
COc1cc(C#Cc2ccc3cc(CCO)oc(=O)c3c2)cc(OC)c1 | 3 | 14 | 7.8* | 4 | -7 | 4 | 106* | 38*
COc1ccccc1NC(=O)N(Cc1ccccc1)c1ccccn1 | 10 | 11 | 9.7* | -2 | 8 | -3 | 38* | 20*
Cc1ccc(NC(=O)NC2CCCCCCC2)cc1C | -1 | 9 | 9.7* | -3 | -1 | -5 | 93* | 36*
Cc1cc(Br)ccc1NC(=O)CNC(=O)Cn1ncc(Cl)c(Cl)c1=O | -8 | 41 | 8.7* | -2 | 10 | 9 | 1 | -16
Cn1nccc1C(=O)N1CCOCC1 | 0 | -9 | -3 | -1 | -6 | 6 | . | .
COc1ccc(C(=O)c2sc3nc(C)cc(-c4cccs4)c3c2N)cc1 | -9 | 33 | 2 | . | 5 | . | . | .
COCCNC(=O)c1ccc(CN2CCC(Cc3ccccc3)CC2)cc1 | 22 | -1 | -1 | -2 | 10 | 8 | . | .

Source: PubChem (several laboratories)
